According to ChEMBL document CHEMBL3580569, “N-Substituted Quinolinonyl Diketo Acid Derivatives as HIV Integrase Strand Transfer Inhibitors and Their Activity against RNase H Function of Reverse Transcriptase” (J Med Chem, 2015):

Tests used:
[1] = Selectivity index, ratio of CC50 for human HeLa-CD4-LTR-beta-gal cells to EC50 for HIV-1 3B infected in human HeLa-CD4-LTR-beta-gal cells; assay type: toxicity; settings: read-out: Ratio CC50/EC50
[2] = target: Human immunodeficiency virus type 1 reverse transcriptase (Human immunodeficiency virus 1) (UniProt Q72547); experiment: Inhibition of RNase H function of HIV1 reverse transcriptase using DNA/RNA hybrid as substrate at 10 uM by fluorescence spectrometer analysis
Summary of the method: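 RNase H activity of HIV-1 RT was measured with an RNA/DNA hybrid substrate at 250 nM final, with 150–800 ng RT, in 50 mM Tris-HCl pH 8.0, 60 mM KCl, 10 mM MgCl2 and 1% DMSO, against DMSO-only wells. Fluorescence (ex 485/em 520 nm) was read each minute over 10 min at 37 °C. Percent inhibition at 10 μM = 100(v0−vi)/v0 from initial rates, run in triplicate.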

[3] = target: T1, Human immunodeficiency virus type 1 integrase (Human immunodeficiency virus 1, UniProt Q7ZJM1)
T1 sequence (Q7ZJM1 whole entry): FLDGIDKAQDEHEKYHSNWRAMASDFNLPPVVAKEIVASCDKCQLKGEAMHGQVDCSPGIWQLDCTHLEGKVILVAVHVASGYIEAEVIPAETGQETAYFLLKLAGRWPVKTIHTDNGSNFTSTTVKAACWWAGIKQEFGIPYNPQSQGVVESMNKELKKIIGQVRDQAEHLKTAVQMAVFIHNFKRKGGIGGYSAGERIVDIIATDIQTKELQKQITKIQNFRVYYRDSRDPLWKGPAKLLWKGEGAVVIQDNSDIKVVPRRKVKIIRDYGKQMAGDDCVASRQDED

[4] = test system: Human immunodeficiency virus 1; experiment: Antiviral activity against HIV-1 3B infected in human HeLa-CD4-LTR-beta-gal cells assessed as inhibition of viral replication by SpectraMax GEMINI-XS plate reader analysis; assay type: functional, organism-based; settings: Human immunodeficiency virus 1, 3B
Summary of the method: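 HeLa-CD4-LTR-β-gal cells kept in DMEM, 10% serum, 0.5 mg/mL G418; seeded 10000 cells/well the day before. Drug 3-fold serially diluted over six points on cells (top 50 μM), then fresh medium or concentrated HIV-1(IIIB) supernatant added.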

[5] = test system: HeLa; experiment: Cytotoxicity against human HeLa-CD4-LTR-beta-gal cells after 24 hrs by ATPlite reagent based luminescence analysis; assay type: cell-based
[6] = target: T1, Human immunodeficiency virus type 1 integrase; remark: listed apart in the source
[7] = target: Human immunodeficiency virus type 1 reverse transcriptase (Human immunodeficiency virus 1, UniProt Q72547); experiment: Inhibition of RNase H function of HIV1 reverse transcriptase using DNA/RNA hybrid as substrate by fluorescence spectrometer analysis

Compound	selectivity ratio [1]	inhibition [2]	IC50 [3]	EC50 [4]	CC50 [5]	IC50 [6]	IC50 [7]
CCOC(=O)/C(O)=C/C(=O)c1cn(Cc2ccccc2OC)c2ccccc2c1=O [20, RDS-2163]	> 19.2	11.4%	> 333 µM	2.6 µM	> 50 µM	1400 nM	
CCOC(=O)/C(O)=C/C(=O)c1cn(Cc2ccccc2F)c2cc(Cl)ccc2c1=O	> 4.5	2.8%		11 µM	> 50 µM		
CCOC(=O)/C(O)=C/C(=O)c1cn(Cc2ccc(Cl)cc2)c2ccccc2c1=O		16.1%	> 37 µM	> 50 µM		> 37000 nM	
O=C(O)/C(O)=C/C(=O)c1cn(Cc2ccc(O)cc2)c2ccccc2c1=O			> 37 µM	> 50 µM		450 nM	9.5 µM
CCOC(=O)/C(O)=C/C(=O)c1cn(Cc2cccc(F)c2)c2ccccc2c1=O [RDS-1624]	> 29.4	-9.4%	> 12.3 µM	1.7 µM	> 50 µM	4900 nM	
CCOC(=O)/C(O)=C/C(=O)c1cn(CCCCc2ccccc2)c2ccccc2c1=O		19.4%	> 333 µM	> 50 µM		120000 nM	
COc1cccc(Cn2cc(C(=O)/C=C(\O)C(=O)O)c(=O)c3ccccc32)c1 [RDS-2161]		1.9%	> 4.1 µM	> 50 µM		140 nM	
CCOC(=O)/C(O)=C/C(=O)c1cn(Cc2ccc(C)cc2C)c2ccccc2c1=O		33%		> 50 µM		> 111000 nM	> 50 µM
CCOC(=O)/C(O)=C/C(=O)c1cn(Cc2ccc3ccccc3c2)c2ccccc2c1=O		29.7%	> 333 µM	> 50 µM		32000 nM	
CCOC(=O)/C(O)=C/C(=O)c1cn(Cc2ccccc2F)c2ccccc2c1=O	> 33.4	2.8%	125 µM	1.5 µM	> 50 µM	280 nM	
O=C(O)/C(O)=C/C(=O)c1cn(Cc2ccc(Cl)cc2Cl)c2ccccc2c1=O				> 50 µM		2300 nM	44.7 µM
Cc1nnc(C(=O)NC(C)(C)c2nc(C(=O)NCc3ccc(F)cc3)c(O)c(=O)n2C)o1					> 50 µM		
O=C(O)/C(O)=C/C(=O)c1cn(Cc2ccc3ccccc3c2)c2ccccc2c1=O	> 10.4	40.7%	18 µM	4.8 µM	> 50 µM	< 450 nM	
O=C(O)/C(O)=C/C(=O)c1cn(Cc2ccccc2F)c2c(Cl)cccc2c1=O		45%	20.5 µM	> 50 µM		130 nM	> 50 µM
CCOC(=O)/C(O)=C/C(=O)c1cn(Cc2cccc(OC)c2)c2ccccc2c1=O	5.2	4.9%	> 333 µM	8.5 µM	44 µM	16000 nM	
COc1cc2c(cc1Cc1cccc(Cl)c1F)c(=O)c(C(=O)O)cn2[C@H](CO)C(C)C				0.0142 µM	> 50 µM		
CCOC(=O)/C(O)=C/C(=O)c1cn(Cc2ccc(Cl)cc2Cl)c2ccccc2c1=O		51%		> 50 µM		> 111000 nM	> 50 µM
CCOC(=O)/C(O)=C/C(=O)c1cn(Cc2ccc(OC)cc2)c2ccccc2c1=O		10%	> 37 µM	> 50 µM		> 37000 nM	
CCOC(=O)/C(O)=C/C(=O)c1cn(Cc2ccccc2)c2ccccc2c1=O	> 50	-3.3%	> 1000 µM	1 µM	> 50 µM	700 nM	
CCOC(=O)/C(O)=C/C(=O)c1cn(Cc2cc(F)ccc2F)c2ccccc2c1=O		30%		> 50 µM		3700 nM	
O=C(O)/C(O)=C/C(=O)c1cn(Cc2cccc(Cl)c2F)c2ccccc2c1=O	> 2.1	12%	1.75 µM	23.4 µM	> 50 µM	18 nM	
CCOC(=O)/C(O)=C/C(=O)c1cn(Cc2c(F)cccc2F)c2ccccc2c1=O	> 250	4.1%	> 12.3 µM	< 0.2 µM	> 50 µM	250 nM	
O=C(O)/C(O)=C/C(=O)c1cn(Cc2ccc([N+](=O)[O-])cc2)c2ccccc2c1=O			27 µM	> 50 µM		640 nM	47 µM
CCOC(=O)/C(O)=C/C(=O)c1cn(Cc2ccc(F)cc2F)c2ccccc2c1=O	> 86.2	3%		0.58 µM	> 50 µM	2200 nM	

Compound	selectivity ratio [1]	inhibition [2]	IC50 [3]	EC50 [4]	CC50 [5]	IC50 [6]	IC50 [7]
CCOC(=O)/C(O)=C/C(=O)c1cn(Cc2cc(F)cc(F)c2)c2ccccc2c1=O	> 1.5	24%		32.4 µM	> 50 µM	11000 nM	
O=C(O)/C(O)=C/C(=O)c1cn(Cc2c(Cl)cccc2Cl)c2ccccc2c1=O		86.3%		> 50 µM		270 nM	10 µM
O=C(O)/C(O)=C/C(=O)c1cn(CCCCc2ccccc2)c2ccccc2c1=O		33%	> 333 µM	> 50 µM		< 450 nM	
CCOC(=O)/C(O)=C/C(=O)c1cn(Cc2ccc3ccccc3n2)c2ccccc2c1=O		4.4%	> 1000 µM	> 50 µM		3500 nM	
CCOC(=O)/C(O)=C/C(=O)c1cn(Cc2ccc(F)c(Cl)c2)c2ccccc2c1=O	> 2.9	18%	266 µM	17.4 µM	> 50 µM	3100 nM	
CCOC(=O)/C(O)=C/C(=O)c1cn(Cc2cc(C)cc(C)c2)c2ccccc2c1=O		21%		> 50 µM		1300 nM	
O=C(O)/C(O)=C/C(=O)c1cn(Cc2ccccc2)c2ccccc2c1=O		9.6%	4 µM	15.5 µM	> 50 µM	34 nM	
CCOC(=O)/C(O)=C/C(=O)c1cn(Cc2ccc(O)cc2)c2ccccc2c1=O	> 1.6	26%	> 333 µM	30.9 µM	> 50 µM	1400 nM	
O=C(O)/C(O)=C/C(=O)c1cn(Cc2cc(F)ccc2F)c2ccccc2c1=O		37%		> 50 µM		3200 nM	> 50 µM
O=C(O)/C(O)=C/C(=O)c1cn(Cc2ccncc2)c2ccccc2c1=O		-2.6%	> 1000 µM	> 50 µM		16000 nM	
CCOC(=O)/C(O)=C/C(=O)c1cn(Cc2ccc([N+](=O)[O-])cc2)c2ccccc2c1=O		31.9%	> 37 µM	> 50 µM		> 37000 nM	
O=C(O)/C(O)=C/C(=O)c1cn(Cc2ccc(F)cc2)c2cc(Cl)c(Cl)cc2c1=O			> 50 µM				
Cc1ccc(Cn2cc(C(=O)/C=C(\O)C(=O)O)c(=O)c3ccccc32)c(C)c1				> 50 µM		7000 nM	19.6 µM
O=C(O)/C(O)=C/C(=O)c1cn(Cc2ccc(F)c(Cl)c2)c2ccccc2c1=O		25%	21 µM	> 50 µM		190 nM	
CCOC(=O)/C(O)=C/C(=O)c1cn(Cc2ccncc2)c2ccccc2c1=O		-5.6%	> 333 µM	> 50 µM		14000 nM	
O=C(O)/C(O)=C/C(=O)c1cn(Cc2cc(F)cc(F)c2)c2ccccc2c1=O		30%		> 50 µM		220 nM	> 50 µM
CCOC(=O)/C(O)=C/C(=O)c1cn(Cc2ccc(F)c(F)c2)c2ccccc2c1=O	> 5.1	24%		9.8 µM	> 50 µM	5500 nM	
O=C(O)/C(O)=C/C(=O)c1cn(Cc2cccc(F)c2)c2ccccc2c1=O	> 1.8	2.4%	4.6 µM	28.2 µM	> 50 µM	15 nM	
O=C(O)/C(O)=C/C(=O)c1cn(Cc2ccc3ccccc3n2)c2ccccc2c1=O		16.4%	70 µM	> 50 µM		400 nM	
Cc1cc(C)cc(Cn2cc(C(=O)/C=C(\O)C(=O)O)c(=O)c3ccccc32)c1				> 50 µM		50 nM	37.8 µM
CCOC(=O)/C(O)=C/C(=O)c1cn(Cc2ccc(F)c(Cl)c2)c2c(Cl)cccc2c1=O		24%	> 333 µM	> 50 µM		25100 nM	
CCOC(=O)/C(O)=C/C(=O)c1cn(Cc2cccc(Cl)c2F)c2ccccc2c1=O	> 5	21%	1.08 µM	10 µM	> 50 µM	1080 nM	
O=C(O)/C(O)=C/C(=O)c1cn(Cc2ccc(F)c(Cl)c2)c2c(Cl)cccc2c1=O		16%	9.8 µM	50 µM		96 nM	
